Compound activity from PubChem BioAssay.
Shown are actives, neighbours in structure and some others; about 2.6% of the full set was active somewhere.
V1aR counter: activates human V1a receptor in oxytocin agonist counter-screen; P37288; CHO-V1R cells, Fluo-8 calcium fluorescence, agonist mode; 0% DMSO, 100% 3 nM vasopressin; activation, % at 3 µM; actives 0.25% (n = 320,000);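 active means activation above the mean activation of all tested compounds plus 3 SD, per screening run, cut at about 20% in these data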;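 further: signal is peak over basal fluorescence ratio across a 100 second FLIPR read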
OXTR potentiator: human OXTR potentiation. CHO-OTR cells, Fluo-8 calcium fluorescence, potentiator mode; 0% = oxytocin EC15, 100% = EC100. P30559. activation, % at 3 µM. actives 0.061% (n = 320,000);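 active means activation above that plate's cutoff, the mean activation of tested compounds plus 3 SD, cut at about 6.6% in these data, passing the limit was not always enough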;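 further: 100% uses oxytocin at 75 nM as the full agonist control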
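Material: CHO-OTR cells, human receptor; compound dosing: single dose, 3.0 µM nominal final compound concentration; schedule: 6 min compound pre-incubation at room temperature, 100 s kinetic read; measured by: kinetic Fluo-8 calcium fluorescence; read-out basis: % activation vs EC15 and EC100 oxytocin; controls: EC15 oxytocin alone as 0%, 75 nM oxytocin as 100%; replicates: singlicate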
OXTR ag: activates the human oxytocin receptor; actives 0.32% (n = 320,000); CHO-OTR cells, Fluo-8 calcium fluorescence; normalized: DMSO 0%, oxytocin 100%; activation, % at 3 µM;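 active means activation above the mean of all tested compounds plus 3 SD, cutoff set per screening run, cut at about 20% in these data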;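 further: peak over basal fluorescence ratio from a 100 s FLIPR kinetic read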
OX1R antag-1: blocks the human orexin 1 receptor | O43613 | OX1R-expressing cells, FRET antagonist read-out | inhibition, % at 6.6 µM | actives 1.8% (n = 330,000); in the data active means inhibition mostly above about 38%, no sharp cut-off; inactive means mostly below about 40%;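 further: 0% = agonist challenge alone and 100% = reference antagonist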
Target sequence (O43613 whole entry, looked up): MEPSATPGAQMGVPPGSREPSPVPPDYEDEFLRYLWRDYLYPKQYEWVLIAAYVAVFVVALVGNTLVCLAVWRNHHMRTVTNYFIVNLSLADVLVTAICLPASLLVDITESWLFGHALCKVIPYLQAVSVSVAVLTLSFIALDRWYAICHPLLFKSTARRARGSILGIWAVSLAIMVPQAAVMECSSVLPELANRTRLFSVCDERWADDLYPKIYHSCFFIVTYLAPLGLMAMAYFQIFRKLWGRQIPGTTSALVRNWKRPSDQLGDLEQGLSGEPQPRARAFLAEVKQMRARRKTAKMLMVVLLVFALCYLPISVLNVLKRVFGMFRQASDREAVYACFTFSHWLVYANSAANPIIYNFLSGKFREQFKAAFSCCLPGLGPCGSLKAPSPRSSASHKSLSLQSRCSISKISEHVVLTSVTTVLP
CHO parental Ca: counter-screen for OX1R antagonists: effect in parental CHO cells | parental CHO-K1, ATP-induced calcium, Fluo-8 fluorescence | inhibition, % at 5.6 µM | actives 0.63% (n = 330,000) | AID 463079;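 active means inhibition above that plate's mean sample inhibition plus 3 SD, cut at about 26% in these data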;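 further: 0% = ATP-challenged DMSO wells and 100% = DMSO wells without ATP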
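Material: parental CHO cells / Compound: single nominal dose of 5.6 µM per compound / Signal: Fluo-8 fluorescence / Replicates: singlicate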
OX1R antag-2: human HCRTR1 antagonism; O43613; actives 0.43% (n = 330,000); inhibition, % at 5 µM; CHO/OX1R cells, Fluo-8 calcium fluorescence, orexin A;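 active means inhibition above its plate's threshold, mean inhibition of all tested compounds on the plate plus 3 SD, cut at about 37% in these data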;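 further: 0% = orexin A challenge wells and 100% = SB-334867-A antagonist wells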
An asterisk follows results filed as active; · = no result given.

SMILES	V1aR counter	OXTR potentiator	OXTR ag	OX1R antag-1	CHO parental Ca	OX1R antag-2
O=C(OC1Cn2c(=O)ccc(=O)n2C1)c1ccc([N+](=O)[O-])cc1	-0.2	5.0	0.8	45.4*	-5.0	-10.2
COn1c(=O)c(-c2ccc(Cl)cc2)[n+]([O-])c2ccccc21	0.2	-2.5	-1.1	53.4*	-0.5	-2.8
COC(=O)c1sc(-c2ccc(Cl)cc2)cc1NC(=O)/C=C/C(=O)O	15.4	-17.4	21.8*	5.1	11.0	3.0
O=C(N/C(=C/c1cccc([N+](=O)[O-])c1)C(=O)N1CCOCC1)c1ccccc1Br	2.1	-12.9	0.2	58.2*	9.9	0.4
COc1ccc(NC(=O)CC2SC(=NCC3CCCO3)NC2=O)c([N+](=O)[O-])c1 (centres undefined)	0.4	-7.2	-0.2	49.6*	-1.8	-20.9
COc1cc(NC(=O)c2ccccc2-c2ccccc2)cc(OC)c1	-0.6	-2.9	-1.8	56.9*	-17.2	-8.8
Cc1ncc(CO)c(/C=N/NC(=O)c2cc3c(s2)CCCC3)c1O	1.9	-5.8	0.7	50.1*	-12.2	-19.5
O=c1c2cc(F)ccc2sn1-c1ccc(F)cc1	13.5	-10.3	18.1	32.1*	29.8	14.4
CCNC(=O)N(CC)C[C@H]1N[C@@](Cc2ccccc2)(C(=O)OC)[C@H]2C(=O)N(C)C(=O)[C@@H]12	1.8	6.2	0.4	2.2	-17.7	8.6
O=C1CCc2cc(S(=O)(=O)Nc3ccccc3)cc3c2N1CC3	0.1	-15.4	0.2	18.1	1.1	-0.2
Cc1ccccc1-n1c(O)c(/C=C/C=Nc2ccccc2)c(=O)[nH]c1=O	29.7*	-15.1	47.2*	19.0	11.1	6.3
CCC(=O)N(CCc1ccc(S(N)(=O)=O)cc1)C1CC(=O)N(c2ccc(OC)cc2)C1=O (centres undefined)	0.8	-9.4	0.3	17.7	-2.6	-1.3
O=C(c1ccccc1)c1cc[n+]([O-])cc1	0.5	-1.2	0.3	42.4*	-2.6	-14.3
C=CCc1ccc(OCCOc2ccc(/C=N/n3cnnc3)cc2OCC)c(OC)c1	-1.6	-13.6	-1.8	25.4	66.7*	1.2
c1ccc2c(c1)CCN(c1ncnc3c1[nH]c1ccccc13)C2	7.0	-27.0	9.5	80.5*	66.3*	80.4*
Cc1ccc(Cn2cc(SCC(=O)Nc3nccs3)c3ccccc32)cc1	0.7	-4.8	-0.9	18.6	-1.6	-33.9
CSc1nc2nccc(-c3ccc(-c4ccccc4)cc3)n2n1	-0.4	-3.8	-1.7	43.5*	-24.8	1.0
Cc1nnc(NC(=O)CN2C(=O)NC3(CCCC3)C2=O)s1	0.8	-8.9	0.7	11.8	-0.3	-5.5
O=C(c1cc(COc2cccc(C(F)(F)F)c2)on1)N1CCC(c2ccncc2)CC1	10.6	-15.0	6.7	21.9	60.0*	31.4
Cc1cc(C)c(C#N)c(SCc2nnc(-c3ccccc3[N+](=O)[O-])o2)n1	3.0	-3.6	4.5	16.3	-0.2	-13.1
CC(=O)Nc1ccc(S(=O)(=O)N(C)CC(=O)OCC(=O)c2ccc3c(c2)NC(=O)CO3)cc1	1.2	4.7	0.9	1.6	1.4	-4.2
CCN(CC(=O)Nc1ccc(OC)cc1)C(=O)Cc1cccs1	-0.6	-4.1	-1.4	4.4	-8.5	-6.7
O=C1c2ccccc2-c2ccc(C(=O)N3CCOCC3)cc21	0.8	-11.2	-0.1	60.5*	4.2	-20.7
CCOCCCn1c(=N)c(C(=O)NCCN2CCOCC2)cc2c(=O)n3cccc(C)c3nc21	0.3	2.6	1.6	56.6*	-6.3	-17.5
CCCCn1c(=O)[nH]c2nc3cc(NC(C)=O)ccc3nc2c1=O	2.3	-7.8	2.1	7.1	-6.1	-2.5
SMILES	V1aR counter	OXTR potentiator	OXTR ag	OX1R antag-1	CHO parental Ca	OX1R antag-2
O=C(CN(C(=O)c1csnn1)c1ccc(F)c(Cl)c1)NCc1ccc2c(c1)OCO2	5.1	-12.9	3.0	21.1	-2.8	2.9
O=C(Nc1ccccc1Cl)c1ccc2c(=O)n3c(nc2c1)CCC3	0.0	-4.7	1.2	5.1	2.7	-12.5
COc1ccccc1CNc1ncnc2sccc12	7.2	-11.8	7.8	47.5*	40.6*	-4.4
CCCC(=O)NNc1c2ccccc2nc2ccccc12	0.4	-2.6	-0.5	4.7	-15.2	-8.2
O=c1[nH]c2c(Br)cnc([N+](=O)[O-])c2[nH]1	-0.1	-1.4	-0.5	42.8*	-6.6	-10.4
CC(=O)/C=C1\N(C)c2ccc(C)cc2C1(C)C	1.0	-2.6	-1.6	22.3	38.1*	6.3
CC/C(=N/OC(=O)c1cccc(C)c1)C(=O)c1cccs1	-0.4	-12.9	-3.1	3.0	-12.6	-13.5
COc1cc(OC)cc(OC(=O)c2ccc3c(=O)n4c(nc3c2)CCC4)c1	0.2	-9.5	-0.6	6.5	-19.5	-27.2
O=C(Nc1ccc(OC(F)(F)C(F)F)c(NC(=O)c2ccc(F)cc2)c1)c1ccc(F)cc1	2.8	-18.9	-1.6	64.8*	7.1	27.5
Cc1ccccc1N(C(=O)CS(=O)CC(=O)Nc1ccc(F)cc1)C(C)C(=O)NC(C)(C)C (centres undefined)	0.1	-8.6	0.0	4.8	-17.1	-26.8
CCCCNC(=O)c1sc(=S)n2c1[nH]c(=O)c1ccccc12	14.4	-24.0	18.9	52.1*	3.1	-11.2
Oc1ccc(Br)cc1-c1cc(-c2ccc(Cl)cc2)n[nH]1	3.2	-9.3	-0.4	24.3	50.2*	23.5
CC1(C)CCC[C@]2(C)C(CS(=O)c3ccccc3)=C(C=O)CC[C@@H]12 (some centres undefined)	-1.8	-1.1	-3.0	8.7	-8.5	-16.9
CC(OC(=O)c1ccc([N+](=O)[O-])s1)C(=O)NC1CCCCC1C (centres undefined)	-0.3	-2.5	0.4	38.0*	-16.9	-5.3
CC(=O)Oc1ccc(C(=O)Nc2ccc(S(=O)(=O)N3CCOCC3)cc2)cc1	1.9	-6.3	2.6	13.7	-2.1	-3.1
CSC1=NC(=O)/C(=C/c2ccc(SC)cc2)S1	1.4	-6.3	1.1	39.1*	-11.2	-17.7
COc1ccc(Nc2ccc(N3C(=O)CC(C)C3=O)cc2[N+](=O)[O-])cc1OC (centres undefined)	-0.6	1.0	0.1	40.1*	-15.1	-23.8
Cc1ccc([N+](=O)[O-])cc1S(=O)(=O)NCC1COc2ccccc2O1 (centres undefined)	5.9	-6.7	2.0	21.6	-20.5	-13.2
